Key:
[1] = Antioxidant activity against lipid peroxidation at 90 uM after 10 hrs by ferric thiocyanate method relative to control; format: functional
In short: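 Linoleic acid (>99%) emulsified with Tween 20, biphasic autoxidation system; each antioxidant at 90 µM final, held at 50 °C in the dark; lipid peroxidation read by ferric thiocyanate absorbance at 10 h, expressed as percent inhibition (%Pi) against untreated control; triplicate, mean ± standard error.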

[2] = test system: Radical scavenging activity; assay: Antioxidant activity assessed as DPPH free radical scavenging activity at 25 uM after 20 mins relative to control; format: functional
In short: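 DPPH radical scavenging run in methanol and in acetate-buffered (pH 5.5) methanol; antioxidant:DPPH molar ratio 0.25; triplicate, repeated five times; mean ± standard error.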

[3] = biological target: Xanthine dehydrogenase/oxidase (Homo sapiens, UniProt P47989); assay: Inhibition of xanthine oxidase after 15 mins; settings: 0.25 h
Sequence of Xanthine dehydrogenase/oxidase (P47989 whole entry): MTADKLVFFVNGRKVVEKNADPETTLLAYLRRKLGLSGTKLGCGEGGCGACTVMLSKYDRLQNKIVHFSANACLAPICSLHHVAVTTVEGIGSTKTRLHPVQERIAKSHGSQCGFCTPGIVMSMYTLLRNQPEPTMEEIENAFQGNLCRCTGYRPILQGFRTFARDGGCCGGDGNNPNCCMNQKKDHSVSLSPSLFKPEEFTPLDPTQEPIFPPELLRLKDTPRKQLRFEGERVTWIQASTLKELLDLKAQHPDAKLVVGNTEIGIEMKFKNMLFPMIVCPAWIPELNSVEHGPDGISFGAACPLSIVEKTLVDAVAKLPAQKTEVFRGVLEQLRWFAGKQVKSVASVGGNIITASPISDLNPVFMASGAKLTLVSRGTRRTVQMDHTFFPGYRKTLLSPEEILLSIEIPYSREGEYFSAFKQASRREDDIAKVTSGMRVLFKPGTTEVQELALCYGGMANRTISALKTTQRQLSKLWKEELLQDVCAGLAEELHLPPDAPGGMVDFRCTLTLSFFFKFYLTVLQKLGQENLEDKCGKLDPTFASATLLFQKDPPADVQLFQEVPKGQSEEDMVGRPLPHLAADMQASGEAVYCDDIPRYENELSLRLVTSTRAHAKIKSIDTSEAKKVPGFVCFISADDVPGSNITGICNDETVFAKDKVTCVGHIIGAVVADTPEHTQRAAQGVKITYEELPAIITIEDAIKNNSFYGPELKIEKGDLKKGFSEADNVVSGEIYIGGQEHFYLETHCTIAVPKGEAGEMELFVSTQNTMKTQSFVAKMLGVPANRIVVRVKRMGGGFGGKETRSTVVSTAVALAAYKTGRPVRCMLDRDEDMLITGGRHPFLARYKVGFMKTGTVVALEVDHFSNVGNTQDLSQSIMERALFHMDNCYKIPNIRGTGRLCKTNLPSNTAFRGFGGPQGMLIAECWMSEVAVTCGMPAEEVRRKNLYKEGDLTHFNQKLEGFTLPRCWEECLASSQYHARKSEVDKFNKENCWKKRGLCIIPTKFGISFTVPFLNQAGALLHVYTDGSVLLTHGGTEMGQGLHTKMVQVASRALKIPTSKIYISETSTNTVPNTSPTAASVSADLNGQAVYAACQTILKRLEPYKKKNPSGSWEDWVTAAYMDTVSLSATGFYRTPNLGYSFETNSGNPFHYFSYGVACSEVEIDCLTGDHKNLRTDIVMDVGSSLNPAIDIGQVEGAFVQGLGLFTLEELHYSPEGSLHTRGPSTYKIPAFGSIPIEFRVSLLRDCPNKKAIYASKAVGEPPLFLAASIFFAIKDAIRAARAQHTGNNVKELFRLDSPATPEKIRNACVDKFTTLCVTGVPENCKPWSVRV
In short: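 Xanthine oxidase inhibition with test agent at 0.1 mM; triplicate, mean ± standard error.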

NC(=O)[C@H](Cc1cnc[nH]1)NC(=O)[C@H](CO)NC(=O)/C=C/c1ccc(O)c(O)c1 showed an Activity [1] of 83%.
In the case of O=C(O)/C=C/c1ccc(O)c(O)c1, the Activity [2] is reported as 47%.
NC(=O)[C@H](Cc1ccccc1)NC(=O)/C=C/c1ccc(O)c(O)c1 gave an Activity [1] of 73% and an Activity [2] of 51%.
NC(=O)[C@H](Cc1cnc[nH]1)NC(=O)[C@H](Cc1cnc[nH]1)NC(=O)/C=C/c1ccc(O)c(O)c1 showed an Activity [1] of 80%.
In the case of NCCCC[C@H](NC(=O)[C@H](Cc1cnc[nH]1)NC(=O)/C=C/c1ccc(O)c(O)c1)C(N)=O, the Activity [1] is reported as 76% and the Activity [2] is reported as 54%.
COc1ccc(O)c(C(C)(C)C)c1.COc1ccc(O)cc1C(C)(C)C gave an Activity [1] of 86% and an Activity [2] of 62%.
Compound NC(=O)[C@H](CC(=O)O)NC(=O)[C@H](Cc1cnc[nH]1)NC(=O)/C=C/c1ccc(O)c(O)c1 has an Activity [1] of 73% and an Activity [2] of 49%.
NC(=O)CCNC(=O)[C@H](Cc1cnc[nH]1)NC(=O)/C=C/c1ccc(O)c(O)c1 showed an Activity [1] of 71%.
NC(=O)[C@H](Cc1ccccc1)NC(=O)[C@H](Cc1cnc[nH]1)NC(=O)/C=C/c1ccc(O)c(O)c1 gave an Activity [1] of 72%.
Work on C[C@H](NC(=O)/C=C/c1ccc(O)c(O)c1)C(=O)N[C@@H](Cc1cnc[nH]1)C(N)=O yielded an Activity [1] of 84%.
In the case of NC(=O)[C@H](CS)NC(=O)[C@H](Cc1cnc[nH]1)NC(=O)/C=C/c1ccc(O)c(O)c1, the Activity [1] is reported as 79%.
Compound NC(=O)[C@H](Cc1cnc[nH]1)NC(=O)[C@H](Cc1ccccc1)NC(=O)/C=C/c1ccc(O)c(O)c1 has an Activity [1] of 80% and an Activity [2] of 59%.
In the case of NC(=O)[C@H](CO)NC(=O)[C@H](Cc1cnc[nH]1)NC(=O)/C=C/c1ccc(O)c(O)c1, the Activity [1] is reported as 71%.
NC(=O)[C@H](Cc1cnc[nH]1)NC(=O)CCNC(=O)/C=C/c1ccc(O)c(O)c1 gave an Activity [1] of 64% and an Activity [2] of 70%.
Compound NC(=O)[C@H](Cc1cnc[nH]1)NC(=O)[C@H](CS)NC(=O)/C=C/c1ccc(O)c(O)c1 has an Activity [1] of 84%.
NCCCC[C@H](NC(=O)/C=C/c1ccc(O)c(O)c1)C(=O)N[C@@H](Cc1cnc[nH]1)C(N)=O showed an Activity [1] of 84% and an Activity [2] of 65%.
With NC(=O)[C@H](Cc1cnc[nH]1)NC(=O)[C@@H]1CCCN1C(=O)/C=C/c1ccc(O)c(O)c1 the “inhibition (INH)” value [3] was 52%, the Activity [1] was 87% and the Activity [2] was 71%.
With NC(=O)[C@H](Cc1cnc[nH]1)NC(=O)[C@H](CC(=O)O)NC(=O)/C=C/c1ccc(O)c(O)c1 the Activity [1] was 82% and the Activity [2] was 52%.
For NC(=O)[C@@H]1CCCN1C(=O)[C@H](Cc1cnc[nH]1)NC(=O)/C=C/c1ccc(O)c(O)c1, the Activity [1] was 61%.
With C[C@H](NC(=O)[C@H](Cc1cnc[nH]1)NC(=O)/C=C/c1ccc(O)c(O)c1)C(N)=O the Activity [1] was 66%.
